Results of several laboratories.
Lines come from different studies, so protocols differ.
Target: Ephrin type-A receptor 2 (EPHA2, Homo sapiens, UniProt P29317)

Compound | assay | setting | remaining binding [%]
C[C@H](c1ccnc(Nc2nc3ccc(-c4cc(N(C)C)ncn4)cc3[nH]2)c1)N1CCN(C(=O)CC(F)(F)F)CC1 | cell-free assay, competition with immobilised ligand | 0.1 µM | 100
O=C(Nc1c[nH]nc1C(=O)NC1CCNCC1)c1cc(F)cc(F)c1 | binding, competition with immobilised ligand | 1 µM | 100
CC(C)(C)c1ccc(-c2nc(CBr)nn2-c2cccc(O)c2)cc1 | cell-free assay, competition with immobilised ligand | 10 µM | 89
C[C@@H]1CN(c2ccc3ncc(-c4ccc5[nH]nc(C6CC6)c5c4)n3n2)C[C@H](C)O1 | binding, competition with immobilised ligand | 0.5 µM | 100
O=C(c1ccc(Nc2ncc(Cl)c(-c3ccc(Cl)s3)n2)cc1)N1CCC(N2CCCC2)CC1 | binding, competition with immobilised ligand | 1 µM | 100
CS(=O)(=O)c1cc(C2(NC(=O)c3cncc4c3cnn4-c3ccc(F)cc3)CC2)ccn1 | cell-free assay, competition with immobilised ligand | 1 µM | 100
CC1CCCN1c1nccc(-c2cnn3ncccc23)n1 (stereo not shown) | binding | 1 µM | 99
COc1cnc(Nc2cccc(S(N)(=O)=O)c2)nc1N1CCN(c2ccccc2)CC1 | binding, competition with immobilised ligand | 1 µM | 100
O=C(NCCCN1CCOCC1)c1ccc(Nc2ncc(Cl)c(-c3ccc(Cl)s3)n2)cc1 | binding, competition with immobilised ligand | 1 µM | 100
N#Cc1ccccc1CSc1nnc2c(n1)[nH]c1ccccc12 | binding, competition with immobilised ligand | 10 µM | 87
O=C(NCc1ncc(C(F)(F)F)cc1Cl)c1ccc2c(c1)C1(CCS(=O)(=O)CC1)[C@@H](C1CC1)N2S(=O)(=O)c1ccc(F)cc1 | cell-free assay, competition with immobilised ligand | 1 µM | 84
N[C@H]1CCN(c2nccc(-c3cnn4ncccc34)n2)C1 | binding | 1 µM | 87
c1cncc(-c2cccc(Nc3nccc(NC4CCCCC4)n3)c2)c1 | binding, competition with immobilised ligand | 10 µM | 83
F[C@@H]1CCN(c2nccc(-c3cnn4ncccc34)n2)C1 | binding | 1 µM | 100
Cn1nc(C(=O)NCc2ccc(C(=O)O)cc2)cc1-c1ccc2[nH]ccc2c1 | cell-free assay, competition with immobilised ligand | 0.1 µM | 95
c1cnn2ncc(-c3ccnc(N4CCC45COC5)n3)c2c1 | binding | 1 µM | 94
CCN1CCN(Cc2ccc(C(=O)Nc3ccc(C)c(Oc4ccc5c(c4)CC(=O)N5)c3)cc2C(F)(F)F)CC1 | binding, competition with immobilised ligand | 1 µM | 73
Cc1cnn2ncc(-c3ccnc(N(C)C)n3)c2c1 | binding | 1 µM | 95
Cc1noc([C@H]2C[C@@H](c3ccc(C(F)(F)F)cc3)CN(C(=O)N3CCS(=O)(=O)C3)C2)n1 | cell-free assay, competition with immobilised ligand | 1 µM | 100
COc1ncc2cc3ccccc3nc2c1C#N | cell-free assay, competition with immobilised ligand | 5 µM | 96
CN(C)c1ncc(F)c(-c2cnn3ncccc23)n1 | binding | 1 µM | 80
Nc1cnc(N2CCc3cc(S(=O)(=O)Nc4c(F)cc(Cl)cc4F)cc(N4CCCC4=O)c32)nc1 | cell-free assay, competition with immobilised ligand | 1 µM | 100
O=C(NCCCN1CCOCC1)c1ccc(Nc2nccc(-c3cc4ccccc4s3)n2)cc1 | binding, competition with immobilised ligand | 1 µM | 72
C[C@H]1CCN(c2nccc(-c3cnn4ncccc34)n2)C1 | binding | 1 µM | 100
NS(=O)(=O)c1cc(NC(=O)Cc2ccccc2)ccc1Oc1cccc(Cl)c1 | cell-free assay, competition with immobilised ligand | 1 µM | 91
